In one data set the test system is Influenza A virus. Nature of the data set: Antiviral activity against Influenza A virus (A/WSN/33(H1N1)) infected in MDCK cells assessed as reduction in virus-induced cytopathic effect at 50 uM after 40 hrs by CellTiter-Glo assay. The format is functional, organism-based. To be noted: A/WSN/1933(H1N1). Summed up:
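MDCK cells seeded, grown overnight, then infected with A/WSN/33 (H1N1) at MOI 0.1 in DMEM with 1% FBS, 2 μg/mL TPCK-treated trypsin and test compound (final DMSO 1%). Compounds screened at a single 50 μM concentration. Incubation 40 h, then viability read by CellTiter-Glo luminescence. Oseltamivir positive control, DMSO negative control. Virus stock titres determined in MDCK cells by Reed and Muench.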

A further data set concerns MDCK. Nature of the data set: Cytotoxicity against MDCK cells assessed as effect on cell viability at 50 uM measured after 36 hrs by CellTiter-Glo assay. The format is cell-based, Canis lupus familiaris. The conditions noted are these: dog. Summed up: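 MDCK cells (1 × 10⁴ per well) left to adhere 24 h at 37 °C, 5% CO₂. Medium then replaced with fresh medium containing compound at 50 μM, in triplicate. Controls received medium with 1% DMSO. Plates incubated 36 h at 37 °C, 5% CO₂, then viability read by CellTiter-Glo luminescence.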

SMILES strings stand for the structures. Calls of active or inactive are those of the source. No cut-off for these calls is given here.

On to `CC(=O)OC[C@H]1O[C@@H]2O[C@H]3[C@H](OC(C)=O)[C@@H](OC(C)=O)[C@@H](O[C@H]4[C@H](OC(C)=O)[C@@H](OC(C)=O)[C@@H](O[C@H]5[C@H](OC(C)=O)[C@@H](OC(C)=O)[C@@H](O[C@H]6[C@H](OC(C)=O)[C@@H](OC(C)=O)[C@@H](O[C@H]7[C@H](OC(C)=O)[C@@H](OC(C)=O)[C@@H](O[C@H]8[C@H](OC(C)=O)[C@@H](OC(C)=O)[C@@H](O[C@H]1[C@H](OC(C)=O)[C@H]2OC(C)=O)O[C@@H]8COC(C)=O)O[C@@H]7COC(C)=O)O[C@@H]6COC(C)=O)O[C@@H]5Cn1cc(CN2CCN(CCNC(=O)[C@@]5(C)CC[C@]6(C)CC[C@]7(C)C(=CC(=O)[C@@H]8[C@@]9(C)CC[C@H](O)C(C)(C)[C@@H]9CC[C@]87C)[C@@H]6C5)CC2)nn1)O[C@@H]4COC(C)=O)O[C@@H]3COC(C)=O`, for which the outcome in the data set with Influenza A virus was inactive. Besides, in the data set with MDCK, the Activity entry is recorded as “Non-Toxic”.
On the same counts, the results for `CC(=O)OC[C@H]1O[C@@H]2O[C@H]3[C@H](OC(C)=O)[C@@H](OC(C)=O)[C@@H](O[C@H]4[C@H](OC(C)=O)[C@@H](OC(C)=O)[C@@H](O[C@H]5[C@H](OC(C)=O)[C@@H](OC(C)=O)[C@@H](O[C@H]6[C@H](OC(C)=O)[C@@H](OC(C)=O)[C@@H](O[C@H]7[C@H](OC(C)=O)[C@@H](OC(C)=O)[C@@H](O[C@H]8[C@H](OC(C)=O)[C@@H](OC(C)=O)[C@@H](O[C@H]1[C@H](OC(C)=O)[C@H]2OC(C)=O)O[C@@H]8COC(C)=O)O[C@@H]7COC(C)=O)O[C@@H]6COC(C)=O)O[C@@H]5Cn1cc(CNC(=O)[C@@]2(C)CC[C@]5(C)CC[C@]6(C)C(=CC(=O)[C@@H]7[C@@]8(C)CC[C@H](O)C(C)(C)[C@@H]8CC[C@]76C)[C@@H]5C2)nn1)O[C@@H]4COC(C)=O)O[C@@H]3COC(C)=O` are “Active” and “Non-Toxic”.
As for `CC1(C)[C@@H](O)CC[C@]2(C)[C@H]3C(=O)C=C4[C@@H]5C[C@@](C)(C(=O)NCCOCc6cn(C[C@H]7O[C@@H]8O[C@H]9[C@H](O)[C@@H](O)[C@@H](O[C@H]%10[C@H](O)[C@@H](O)[C@@H](O[C@H]%11[C@H](O)[C@@H](O)[C@@H](O[C@H]%12[C@H](O)[C@@H](O)[C@@H](O[C@H]%13[C@H](O)[C@@H](O)[C@@H](O[C@H]%14[C@H](O)[C@@H](O)[C@@H](O[C@H]7[C@H](O)[C@H]8O)O[C@@H]%14CO)O[C@@H]%13CO)O[C@@H]%12CO)O[C@@H]%11CO)O[C@@H]%10CO)O[C@@H]9CO)nn6)CC[C@]5(C)CC[C@@]4(C)[C@]3(C)CC[C@@H]12`, the outcome in the data set with Influenza A virus was Active. Besides, in the data set on MDCK, the Activity result was “Non-Toxic”.
With `CC(=O)OC[C@H]1O[C@@H]2O[C@H]3[C@H](O)[C@@H](O)[C@@H](O[C@H]4[C@H](O)[C@@H](O)[C@@H](O[C@H]5[C@H](O)[C@@H](O)[C@@H](O[C@H]6[C@H](O)[C@@H](O)[C@@H](O[C@H]7[C@H](O)[C@@H](O)[C@@H](O[C@H]8[C@H](O)[C@@H](O)[C@@H](O[C@H]1[C@H](O)[C@H]2O)O[C@@H]8CO)O[C@@H]7CO)O[C@@H]6CO)O[C@@H]5CO)O[C@@H]4Cn1cc(COCCOCCNC(=O)[C@@]2(C)CC[C@]4(C)CC[C@]5(C)C(=CC(=O)[C@@H]6[C@@]7(C)CC[C@H](O)C(C)(C)[C@@H]7CC[C@]65C)[C@@H]4C2)nn1)O[C@@H]3COC(C)=O`, the result in the data set on Influenza A virus was Active. Also, the Activity entry in the data set on MDCK is given as “Non-Toxic”.
Take `CC(=O)OC[C@H]1O[C@@H]2O[C@H]3[C@H](OC(C)=O)[C@@H](OC(C)=O)[C@@H](O[C@H]4[C@H](OC(C)=O)[C@@H](OC(C)=O)[C@@H](O[C@H]5[C@H](OC(C)=O)[C@@H](OC(C)=O)[C@@H](O[C@H]6[C@H](OC(C)=O)[C@@H](OC(C)=O)[C@@H](O[C@H]7[C@H](OC(C)=O)[C@@H](OC(C)=O)[C@@H](O[C@H]8[C@H](OC(C)=O)[C@@H](OC(C)=O)[C@@H](O[C@H]1[C@H](OC(C)=O)[C@H]2OC(C)=O)O[C@@H]8COC(C)=O)O[C@@H]7COC(C)=O)O[C@@H]6COC(C)=O)O[C@@H]5Cn1cc(COCCNC(=O)[C@@]2(C)CC[C@]5(C)CC[C@]6(C)C(=CC(=O)[C@@H]7[C@@]8(C)CC[C@H](O)C(C)(C)[C@@H]8CC[C@]76C)[C@@H]5C2)nn1)O[C@@H]4COC(C)=O)O[C@@H]3COC(C)=O`: the result in the data set on Influenza A virus was Active. Also, the Activity result in the data set on MDCK is reported as “Non-Toxic”.
On to `CC(=O)OC[C@H]1O[C@@H]2O[C@H]3[C@H](OC(C)=O)[C@@H](OC(C)=O)[C@@H](O[C@H]4[C@H](OC(C)=O)[C@@H](OC(C)=O)[C@@H](O[C@H]5[C@H](OC(C)=O)[C@@H](OC(C)=O)[C@@H](O[C@H]6[C@H](OC(C)=O)[C@@H](OC(C)=O)[C@@H](O[C@H]7[C@H](OC(C)=O)[C@@H](OC(C)=O)[C@@H](O[C@H]8[C@H](OC(C)=O)[C@@H](OC(C)=O)[C@@H](O[C@H]1[C@H](OC(C)=O)[C@H]2OC(C)=O)O[C@@H]8COC(C)=O)O[C@@H]7COC(C)=O)O[C@@H]6COC(C)=O)O[C@@H]5Cn1cc(COCCOCCOCCOCCNC(=O)[C@@]2(C)CC[C@]5(C)CC[C@]6(C)C(=CC(=O)[C@@H]7[C@@]8(C)CC[C@H](O)C(C)(C)[C@@H]8CC[C@]76C)[C@@H]5C2)nn1)O[C@@H]4COC(C)=O)O[C@@H]3COC(C)=O`, for which, in the data set on Influenza A virus, the result was Active. Moreover, the Activity entry with MDCK was “Non-Toxic”.
Turning to `CC1(C)[C@@H](O)CC[C@]2(C)[C@H]3C(=O)C=C4[C@@H]5C[C@@](C)(C(=O)NCCOCCOCCOCCOCc6cn(C[C@H]7O[C@@H]8O[C@H]9[C@H](O)[C@@H](O)[C@@H](O[C@H]%10[C@H](O)[C@@H](O)[C@@H](O[C@H]%11[C@H](O)[C@@H](O)[C@@H](O[C@H]%12[C@H](O)[C@@H](O)[C@@H](O[C@H]%13[C@H](O)[C@@H](O)[C@@H](O[C@H]%14[C@H](O)[C@@H](O)[C@@H](O[C@H]7[C@H](O)[C@H]8O)O[C@@H]%14CO)O[C@@H]%13CO)O[C@@H]%12CO)O[C@@H]%11CO)O[C@@H]%10CO)O[C@@H]9CO)nn6)CC[C@]5(C)CC[C@@]4(C)[C@]3(C)CC[C@@H]12`, in the data set on Influenza A virus, the outcome was Active. For the same molecule, the Activity entry with MDCK is “Non-Toxic”.
The matching figures for `CC(=O)OC[C@H]1O[C@@H]2O[C@H]3[C@H](O)[C@@H](O)[C@@H](O[C@H]4[C@H](O)[C@@H](O)[C@@H](O[C@H]5[C@H](O)[C@@H](O)[C@@H](O[C@H]6[C@H](O)[C@@H](O)[C@@H](O[C@H]7[C@H](O)[C@@H](O)[C@@H](O[C@H]8[C@H](O)[C@@H](O)[C@@H](O[C@H]1[C@H](O)[C@H]2O)O[C@@H]8CO)O[C@@H]7CO)O[C@@H]6CO)O[C@@H]5CO)O[C@@H]4CO)O[C@@H]3Cn1cc(CN2CCN(CCNC(=O)[C@@]3(C)CC[C@]4(C)CC[C@]5(C)C(=CC(=O)[C@@H]6[C@@]7(C)CC[C@H](O)C(C)(C)[C@@H]7CC[C@]65C)[C@@H]4C3)CC2)nn1`: “inactive” and “Non-Toxic”.
`CC1(C)[C@@H](O)CC[C@]2(C)[C@H]3C(=O)C=C4[C@@H]5C[C@@](C)(C(=O)NCCOCCOCCOCCOCCOCCOCc6cn(C[C@H]7O[C@@H]8O[C@H]9[C@H](O)[C@@H](O)[C@@H](O[C@H]%10[C@H](O)[C@@H](O)[C@@H](O[C@H]%11[C@H](O)[C@@H](O)[C@@H](O[C@H]%12[C@H](O)[C@@H](O)[C@@H](O[C@H]%13[C@H](O)[C@@H](O)[C@@H](O[C@H]%14[C@H](O)[C@@H](O)[C@@H](O[C@H]7[C@H](O)[C@H]8O)O[C@@H]%14CO)O[C@@H]%13CO)O[C@@H]%12CO)O[C@@H]%11CO)O[C@@H]%10CO)O[C@@H]9CO)nn6)CC[C@]5(C)CC[C@@]4(C)[C@]3(C)CC[C@@H]12`: the result with Influenza A virus was Active. For the same molecule, in the data set with MDCK, the Activity entry is “Non-Toxic”.
In the case of `CC1(C)[C@@H](O)CC[C@]2(C)[C@H]3C(=O)C=C4[C@@H]5C[C@@](C)(C(=O)NCc6cn(C[C@H]7O[C@@H]8O[C@H]9[C@H](O)[C@@H](O)[C@@H](O[C@H]%10[C@H](O)[C@@H](O)[C@@H](O[C@H]%11[C@H](O)[C@@H](O)[C@@H](O[C@H]%12[C@H](O)[C@@H](O)[C@@H](O[C@H]%13[C@H](O)[C@@H](O)[C@@H](O[C@H]%14[C@H](O)[C@@H](O)[C@@H](O[C@H]7[C@H](O)[C@H]8O)O[C@@H]%14CO)O[C@@H]%13CO)O[C@@H]%12CO)O[C@@H]%11CO)O[C@@H]%10CO)O[C@@H]9CO)nn6)CC[C@]5(C)CC[C@@]4(C)[C@]3(C)CC[C@@H]12`, the result in the data set on Influenza A virus was Active. In addition, the Activity entry in the data set with MDCK was “Non-Toxic”.
As to `CC(=O)OC[C@H]1O[C@@H]2O[C@H]3[C@H](OC(C)=O)[C@@H](OC(C)=O)[C@@H](O[C@H]4[C@H](OC(C)=O)[C@@H](OC(C)=O)[C@@H](O[C@H]5[C@H](OC(C)=O)[C@@H](OC(C)=O)[C@@H](O[C@H]6[C@H](OC(C)=O)[C@@H](OC(C)=O)[C@@H](O[C@H]7[C@H](OC(C)=O)[C@@H](OC(C)=O)[C@@H](O[C@H]8[C@H](OC(C)=O)[C@@H](OC(C)=O)[C@@H](O[C@H]1[C@H](OC(C)=O)[C@H]2OC(C)=O)O[C@@H]8COC(C)=O)O[C@@H]7COC(C)=O)O[C@@H]6COC(C)=O)O[C@@H]5Cn1cc(CO[C@H]2CC[C@]5(C)[C@H]6C(=O)C=C7[C@@H]8C[C@@](C)(C(=O)O)CC[C@]8(C)CC[C@@]7(C)[C@]6(C)CC[C@H]5C2(C)C)nn1)O[C@@H]4COC(C)=O)O[C@@H]3COC(C)=O`, the Activity result with MDCK is “Non-Toxic”.

Source of the values: ChEMBL document CHEMBL4400530, “Synthesis and structure-activity relationship studies of water-soluble β-cyclodextrin-glycyrrhetinic acid conjugates as potential anti-influenza virus agents” (Eur J Med Chem, 2019).
